Here are results for 10 molecules from ChEMBL document CHEMBL1125309, “Discovery of a novel class of orally active, non-peptide angiotensin II antagonists” (J Med Chem, 1992).

One may read the Ki as a measure of affinity in units of concentration, obtained from inhibition or displacement. Low values mean higher affinity, high ones lower affinity.

Test [1] concerns the target T1, Type-1 angiotensin II receptor B (Rattus norvegicus, UniProt P29089).
T1 sequence (P29089 whole entry): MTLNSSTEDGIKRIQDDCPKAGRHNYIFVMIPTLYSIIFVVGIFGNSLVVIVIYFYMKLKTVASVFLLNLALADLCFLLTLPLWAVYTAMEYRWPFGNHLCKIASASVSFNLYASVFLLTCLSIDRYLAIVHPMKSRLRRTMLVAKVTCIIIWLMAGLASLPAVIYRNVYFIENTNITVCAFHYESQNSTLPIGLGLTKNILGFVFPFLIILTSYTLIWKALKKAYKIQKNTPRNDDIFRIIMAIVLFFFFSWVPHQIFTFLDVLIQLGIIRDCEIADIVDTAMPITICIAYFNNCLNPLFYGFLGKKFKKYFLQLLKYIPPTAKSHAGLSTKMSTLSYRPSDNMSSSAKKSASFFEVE
Kind of test: Compound was evaluated for binding affinity against angiotensin II receptor, type 1 in rat liver.

The target in test [2] is T2, Type-1 angiotensin II receptor (Oryctolagus cuniculus, UniProt P34976).
T2 sequence (P34976 whole entry): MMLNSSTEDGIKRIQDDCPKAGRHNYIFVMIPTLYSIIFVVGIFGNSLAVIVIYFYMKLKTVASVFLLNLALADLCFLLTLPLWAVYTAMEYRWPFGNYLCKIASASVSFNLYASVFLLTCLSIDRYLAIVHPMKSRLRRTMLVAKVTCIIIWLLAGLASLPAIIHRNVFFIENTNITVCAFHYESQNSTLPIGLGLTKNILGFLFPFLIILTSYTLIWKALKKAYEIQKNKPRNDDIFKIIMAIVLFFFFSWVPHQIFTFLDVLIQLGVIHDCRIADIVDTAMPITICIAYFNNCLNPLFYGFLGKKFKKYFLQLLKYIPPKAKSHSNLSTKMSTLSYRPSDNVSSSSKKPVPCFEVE
Briefly: Compound was evaluated for in vitro potency against angiotensin II receptor, type 1 in isolated rabbit aorta; value ranges from 8.08-8.22. To be noted: read-out: pA2 (converted). The procedure, abridged: (§1)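 Isolated rabbit aortic ring preparation contracted with angiotensin II; concentration–response curves to AII run in the presence of antagonist; parallel rightward shifts analysed by Schild analysis to give pA2 and slope.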

Test [3] addresses T2, Type-1 angiotensin II receptor. Briefly: Compound was evaluated for in vitro potency against Angiotensin II receptor, type 1 in isolated rabbit aorta; value ranges from 7.13-7.17. To be noted: read-out: pA2 (converted). The procedure, abridged:
as §1

Test [4] has the same target. Kind of test: Compound was evaluated for in vitro potency against Angiotensin II receptor, type 1 in isolated rabbit aorta; value ranges from 5.53-5.69. As to conditions: read-out: pA2 (converted). The procedure, abridged: as §1
Test [5] has the same target. Kind of test: Compound was evaluated for in vitro potency against angiotensin II receptor, type 1 in isolated rabbit aorta. To be noted: read-out: pA2 (converted). It is filed as tissue-based. The procedure, abridged: as §1
For test [6], the target named is T1, Type-1 angiotensin II receptor B. Briefly: Compound was evaluated for binding affinity against AT1 receptor in rat liver. The method in brief:
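Displacement of [125I]saralasin from AT1 receptors in rat liver membranes; compounds tested at multiple concentrations as required; Ki derived from the binding curves.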

Test [7] deals with T2, Type-1 angiotensin II receptor. Kind of test: Compound was evaluated for in vitro potency against AT1 receptor in isolated rabbit aorta; value ranges from 7.91-7.97. As to conditions: read-out: pA2 (converted). The procedure, abridged: as §1
Test [8] shares this target. Briefly: Compound was evaluated for in vitro potency against angiotensin II receptor, type 1 in isolated rabbit aorta; value ranges from 8.70-8.83. To be noted: read-out: pA2 (converted). The method in brief: as §1

For the molecule `CCCCN(Cc1ccc(-c2ccccc2-c2nnn[nH]2)cc1)c1nc(C)ccc1C(=O)O`, the affinity in test [1] corresponds to a Ki of 122 nM. Further, the Kb in test [2] was 8.32 nM.
As for `CCCCc1ncc(C(=O)O)c(N(C)Cc2ccc(-c3ccccc3-c3nn[nH]n3)cc2)n1`, the Kb in test [3] is 74.1 nM.
Take `O=C(O)c1cncnc1NCc1ccc(-c2ccccc2-c2nn[nH]n2)cc1`: in test [4], the Kb was 2950 nM.
In test [1], `CCCCN(Cc1ccc(-c2ccccc2-c2nn[nH]n2)cc1)c1nc(C)ncc1C(=O)O` yielded a Ki of 15.3 nM.
Consider `CCCCN(Cc1ccc(-c2ccccc2-c2nn[nH]n2)cc1)c1ncccc1C(=O)O`, for which the Kb in test [5] is 0.316 nM.
`CCCCc1ncc(C(=O)O)c(NCc2ccc(-c3ccccc3-c3nn[nH]n3)cc2)n1` displayed an inhibitory constant (Ki) in test [6] of 198 nM. The Kb in test [7] was 12.3 nM.
In the case of `CCCCN(Cc1ccc(-c2ccccc2-c2nnn[nH]2)cc1)c1ncncc1C(=O)O`, in test [1], the Ki is 3.13 nM. Moreover, the Kb in test [5] was 0.117 nM.
As for `CCCN(Cc1ccc(-c2ccccc2-c2nnn[nH]2)cc1)c1ncccc1C(=O)O`, in test [1], affinity was put at a Ki of 0.76 nM.
The same measure, in the same setting: in the case of `CCCN(Cc1ccc(-c2ccccc2-c2nn[nH]n2)cc1)c1nc(C)ncc1C(=O)O` it was 2.78 nM.
In the case of `CCN(Cc1ccc(-c2ccccc2-c2nn[nH]n2)cc1)c1ncccc1C(=O)O`, in test [8], the Kb was 2 nM.
